In ChEMBL document CHEMBL4665670 (ACS Med Chem Lett, 2019):
Activity calls are given as the source filed them. No cut-off for these calls is given here.

Assays:
[1] = Intrinsic clearance in rat liver microsomes; format: ADME, Microsome
[2] = target: T1, Tyrosine-protein kinase BTK (Homo sapiens, UniProt Q06187); test: Inhibition of full length human unphosphorylated BTK using FITC-Ahx-TSELKKVVALYDYMPMNAND-NH2 as substrate incubated for 60 mins in presence of ATP at Km concentration
[3] = target: T1, Tyrosine-protein kinase BTK; test: Inhibition of BTK in human whole blood assessed as reduction in polyclonal anti-IgM antibody/human IL4-stimulated CD69 cell surface expression on B cells incubated for 16 hrs by FACS analysis; format: tissue-based
[4] = Clearance in Sprague-Dawley rat at 1 mg/kg, iv measured up to 24 hrs by HPLC analysis; format: ADME, organism-based; settings: in vivo
[5] = (§1) In vivo protein occupancy at BTK in Wistar Han rat spleen at 10 mg/kg, po measured after 5 hrs relative to control; format: functional
Method in brief: (§2)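 BTK occupancy measured in spleen homogenates of female rats 5 h after a single 10 mg kg^-1 oral dose, relative to the respective vehicle control. Single-animal values, mean ± SD.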

[6] = Intrinsic clearance in human liver microsomes; format: ADME, Microsome
[7] = tested on: Rattus norvegicus; test: as §1; format: functional; method in brief: as §2
[8] = tested on: Mus musculus; test: […] activity in ovalbumin-immunized C57Bl6 mouse assessed as reduction in skin swelling at 30 mg/kg, po administered 2 h prior to OVA immunization and measured after 5 hrs by caliper method relative to control; format: functional; design: scale not given: the % may be the effect or the level left
Method in brief: (§3)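 Mouse reverse passive Arthus reaction: acute FcγR-dependent hypersensitivity induced by intravenous ovalbumin antigen followed by intradermal polyclonal IgG anti-OVA antibody. Single oral dose given 2 h before induction; skin swelling measured 5 h after dosing, compared with vehicle control (SD shown).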

[9] = Terminal plasma concentration in ovalbumin-immunized C57Bl6 mouse at 30 mg/kg, po administered 2 h prior to OVA immunization and measured after 5 hrs; format: ADME, organism-based; settings: read-out: Cp(T)
Method in brief: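 Mice received a single oral dose 2 h before induction of the reverse passive Arthus reaction, which was intravenous ovalbumin followed by intradermal polyclonal IgG anti-OVA antibody. Terminal blood compound concentration was measured 5 h after dosing and reported in nM.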

[10] = Terminal plasma concentration in ovalbumin-immunized C57Bl6 mouse at 20 mg/kg, po administered 2 h prior to OVA immunization and measured after 5 hrs; format: ADME, organism-based; settings: read-out: Cp(T)
Method in brief: (§4)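 Terminal blood drug concentrations taken in the mouse reverse passive Arthus study (i.v. OVA plus intradermal IgG anti-OVA), after a single oral dose of 6, 20 or 60 mg/kg given 2 h before induction, sampled 5 h after dosing.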

[11] = target: Receptor tyrosine-protein kinase erbB-4 (Homo sapiens, UniProt Q15303); test: Inhibition of ERBB4 (unknown origin)
Chain of Receptor tyrosine-protein kinase erbB-4 (Q15303 whole entry): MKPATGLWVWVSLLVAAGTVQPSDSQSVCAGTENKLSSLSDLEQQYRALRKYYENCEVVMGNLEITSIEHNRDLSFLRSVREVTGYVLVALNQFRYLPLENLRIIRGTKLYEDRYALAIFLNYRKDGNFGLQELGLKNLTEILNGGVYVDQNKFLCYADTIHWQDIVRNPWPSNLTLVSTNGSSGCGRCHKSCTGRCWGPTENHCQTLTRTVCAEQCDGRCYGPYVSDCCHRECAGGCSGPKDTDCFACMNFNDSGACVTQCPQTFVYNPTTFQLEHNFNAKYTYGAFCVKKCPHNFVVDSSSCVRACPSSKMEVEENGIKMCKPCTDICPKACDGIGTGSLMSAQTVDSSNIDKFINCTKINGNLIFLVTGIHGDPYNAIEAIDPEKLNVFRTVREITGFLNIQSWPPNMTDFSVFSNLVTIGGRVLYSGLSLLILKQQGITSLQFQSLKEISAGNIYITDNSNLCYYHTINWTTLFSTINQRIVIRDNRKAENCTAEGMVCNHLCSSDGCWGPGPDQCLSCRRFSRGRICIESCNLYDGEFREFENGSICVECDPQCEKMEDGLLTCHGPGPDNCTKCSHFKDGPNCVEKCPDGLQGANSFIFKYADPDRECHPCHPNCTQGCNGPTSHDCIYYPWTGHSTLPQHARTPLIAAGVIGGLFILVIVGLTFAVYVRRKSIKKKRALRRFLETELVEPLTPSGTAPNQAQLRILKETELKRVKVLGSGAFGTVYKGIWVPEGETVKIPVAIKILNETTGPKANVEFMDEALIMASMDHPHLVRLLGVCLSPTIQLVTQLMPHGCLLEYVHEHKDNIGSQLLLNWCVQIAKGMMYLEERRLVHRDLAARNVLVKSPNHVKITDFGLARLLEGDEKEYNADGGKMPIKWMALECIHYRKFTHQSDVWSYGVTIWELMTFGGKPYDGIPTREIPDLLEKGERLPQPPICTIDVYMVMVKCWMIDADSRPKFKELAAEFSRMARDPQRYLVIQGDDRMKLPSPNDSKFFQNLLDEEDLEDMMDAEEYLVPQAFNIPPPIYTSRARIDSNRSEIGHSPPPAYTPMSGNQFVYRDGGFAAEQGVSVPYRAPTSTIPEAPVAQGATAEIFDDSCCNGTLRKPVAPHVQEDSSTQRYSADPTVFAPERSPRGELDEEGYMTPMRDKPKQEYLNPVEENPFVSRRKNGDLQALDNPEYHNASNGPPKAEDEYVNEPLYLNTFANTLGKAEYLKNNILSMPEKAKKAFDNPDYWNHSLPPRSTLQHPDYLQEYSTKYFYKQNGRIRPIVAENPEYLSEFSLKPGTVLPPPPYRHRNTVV

[12] = Terminal plasma concentration in ovalbumin-immunized C57Bl6 mouse at 6 mg/kg, po administered 2 h prior to OVA immunization and measured after 5 hrs; format: ADME, organism-based; settings: read-out: Cp(T); method in brief: as §4
[13] = target: T2, Epidermal growth factor receptor (Homo sapiens, UniProt P00533); test: Inhibition of EGFR (unknown origin)
T2 sequence (P00533 whole entry): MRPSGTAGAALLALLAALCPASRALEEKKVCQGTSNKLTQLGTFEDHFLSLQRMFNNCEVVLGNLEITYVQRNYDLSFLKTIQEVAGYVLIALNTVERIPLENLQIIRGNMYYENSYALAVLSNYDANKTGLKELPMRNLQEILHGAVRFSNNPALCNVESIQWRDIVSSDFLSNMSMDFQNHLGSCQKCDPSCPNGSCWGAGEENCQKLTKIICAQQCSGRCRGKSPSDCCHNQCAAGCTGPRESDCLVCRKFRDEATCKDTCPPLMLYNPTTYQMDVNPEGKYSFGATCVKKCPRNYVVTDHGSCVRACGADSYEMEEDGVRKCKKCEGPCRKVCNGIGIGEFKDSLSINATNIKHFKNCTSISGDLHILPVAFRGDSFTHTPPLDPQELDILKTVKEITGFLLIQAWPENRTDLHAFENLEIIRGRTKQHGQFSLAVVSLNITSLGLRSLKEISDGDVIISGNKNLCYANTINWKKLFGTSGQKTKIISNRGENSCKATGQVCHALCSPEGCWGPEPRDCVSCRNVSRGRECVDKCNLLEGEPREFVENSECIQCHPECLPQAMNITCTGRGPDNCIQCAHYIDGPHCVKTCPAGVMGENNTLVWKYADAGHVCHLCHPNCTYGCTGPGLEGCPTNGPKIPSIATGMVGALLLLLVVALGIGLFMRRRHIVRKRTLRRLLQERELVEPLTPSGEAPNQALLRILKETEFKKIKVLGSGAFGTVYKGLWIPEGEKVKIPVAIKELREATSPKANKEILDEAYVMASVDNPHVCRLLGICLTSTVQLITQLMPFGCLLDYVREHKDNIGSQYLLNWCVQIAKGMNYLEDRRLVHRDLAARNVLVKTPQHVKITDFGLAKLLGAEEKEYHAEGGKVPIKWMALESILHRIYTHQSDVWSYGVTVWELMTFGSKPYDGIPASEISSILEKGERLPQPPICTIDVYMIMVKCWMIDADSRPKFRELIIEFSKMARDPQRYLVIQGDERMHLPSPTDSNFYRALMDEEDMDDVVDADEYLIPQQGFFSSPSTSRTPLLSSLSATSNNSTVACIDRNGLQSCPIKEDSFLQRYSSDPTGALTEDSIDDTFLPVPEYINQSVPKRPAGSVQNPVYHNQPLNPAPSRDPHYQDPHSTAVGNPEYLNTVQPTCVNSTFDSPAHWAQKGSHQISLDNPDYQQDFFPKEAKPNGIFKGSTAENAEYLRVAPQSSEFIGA

[14] = Clearance in Sprague-Dawley rat at 3 mg/kg, po measured up to 24 hrs by HPLC analysis; format: ADME, organism-based; settings: in vivo
[15] = Oral bioavailability in Sprague-Dawley rat at 3 mg/kg measured up to 24 hrs by HPLC analysis; format: ADME, organism-based; settings: in vivo
[16] = Intrinsic clearance in mouse liver microsomes; format: ADME, Microsome
[17] = target: T1, Tyrosine-protein kinase BTK; test: Irreversible inhibition of human BTK kinase domain by LC/MS analysis
[18] = target: T2, Epidermal growth factor receptor; test: Inhibition of EGF-induced EGFR phosphorylation in human A431 cells preincubated for 24 hrs followed by EGF stimulation and measured after 10 mins by HTRF based immunoassay; format: cell-based
[19] = Terminal plasma concentration in ovalbumin-immunized C57Bl6 mouse at 60 mg/kg, po administered 2 h prior to OVA immunization and measured after 5 hrs; format: ADME, organism-based; settings: read-out: Cp(T); method in brief: as §4
[20] = target: T3, Tyrosine-protein kinase JAK3 (Homo sapiens) (UniProt P52333); test: Inhibition of JAK3 (unknown origin)
T3 sequence (whole entry): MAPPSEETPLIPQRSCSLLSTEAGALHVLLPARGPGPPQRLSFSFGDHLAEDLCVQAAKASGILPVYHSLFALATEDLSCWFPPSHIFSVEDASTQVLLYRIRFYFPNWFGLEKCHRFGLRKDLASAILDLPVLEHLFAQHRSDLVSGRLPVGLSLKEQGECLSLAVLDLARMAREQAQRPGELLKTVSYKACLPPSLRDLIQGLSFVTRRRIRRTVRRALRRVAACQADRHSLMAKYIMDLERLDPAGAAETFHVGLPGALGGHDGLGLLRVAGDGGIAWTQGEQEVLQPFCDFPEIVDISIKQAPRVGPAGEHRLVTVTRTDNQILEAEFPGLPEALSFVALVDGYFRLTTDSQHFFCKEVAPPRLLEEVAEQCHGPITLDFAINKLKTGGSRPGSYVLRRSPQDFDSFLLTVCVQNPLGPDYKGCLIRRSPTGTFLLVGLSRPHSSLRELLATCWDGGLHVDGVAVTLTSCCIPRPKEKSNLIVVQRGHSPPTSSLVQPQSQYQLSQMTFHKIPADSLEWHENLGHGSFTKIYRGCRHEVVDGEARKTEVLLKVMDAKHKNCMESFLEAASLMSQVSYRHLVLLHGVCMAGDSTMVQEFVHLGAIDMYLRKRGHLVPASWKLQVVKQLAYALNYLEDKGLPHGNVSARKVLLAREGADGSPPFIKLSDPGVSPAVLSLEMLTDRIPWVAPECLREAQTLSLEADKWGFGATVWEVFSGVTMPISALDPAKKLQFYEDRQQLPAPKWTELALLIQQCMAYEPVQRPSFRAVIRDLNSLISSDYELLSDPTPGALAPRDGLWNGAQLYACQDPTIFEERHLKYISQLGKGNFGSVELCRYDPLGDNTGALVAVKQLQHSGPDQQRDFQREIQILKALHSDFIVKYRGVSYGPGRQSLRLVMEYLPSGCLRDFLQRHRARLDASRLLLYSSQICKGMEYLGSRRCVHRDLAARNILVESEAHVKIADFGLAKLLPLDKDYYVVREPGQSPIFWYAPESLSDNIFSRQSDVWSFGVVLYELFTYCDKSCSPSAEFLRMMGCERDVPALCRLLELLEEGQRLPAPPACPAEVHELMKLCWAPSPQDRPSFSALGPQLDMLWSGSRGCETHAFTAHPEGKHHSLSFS

[21] = target: Receptor tyrosine-protein kinase erbB-2 (Homo sapiens) (UniProt P04626); test: Inhibition of ERBB2 (unknown origin)
Chain of Receptor tyrosine-protein kinase erbB-2 (Homo sapiens) (P04626 whole entry): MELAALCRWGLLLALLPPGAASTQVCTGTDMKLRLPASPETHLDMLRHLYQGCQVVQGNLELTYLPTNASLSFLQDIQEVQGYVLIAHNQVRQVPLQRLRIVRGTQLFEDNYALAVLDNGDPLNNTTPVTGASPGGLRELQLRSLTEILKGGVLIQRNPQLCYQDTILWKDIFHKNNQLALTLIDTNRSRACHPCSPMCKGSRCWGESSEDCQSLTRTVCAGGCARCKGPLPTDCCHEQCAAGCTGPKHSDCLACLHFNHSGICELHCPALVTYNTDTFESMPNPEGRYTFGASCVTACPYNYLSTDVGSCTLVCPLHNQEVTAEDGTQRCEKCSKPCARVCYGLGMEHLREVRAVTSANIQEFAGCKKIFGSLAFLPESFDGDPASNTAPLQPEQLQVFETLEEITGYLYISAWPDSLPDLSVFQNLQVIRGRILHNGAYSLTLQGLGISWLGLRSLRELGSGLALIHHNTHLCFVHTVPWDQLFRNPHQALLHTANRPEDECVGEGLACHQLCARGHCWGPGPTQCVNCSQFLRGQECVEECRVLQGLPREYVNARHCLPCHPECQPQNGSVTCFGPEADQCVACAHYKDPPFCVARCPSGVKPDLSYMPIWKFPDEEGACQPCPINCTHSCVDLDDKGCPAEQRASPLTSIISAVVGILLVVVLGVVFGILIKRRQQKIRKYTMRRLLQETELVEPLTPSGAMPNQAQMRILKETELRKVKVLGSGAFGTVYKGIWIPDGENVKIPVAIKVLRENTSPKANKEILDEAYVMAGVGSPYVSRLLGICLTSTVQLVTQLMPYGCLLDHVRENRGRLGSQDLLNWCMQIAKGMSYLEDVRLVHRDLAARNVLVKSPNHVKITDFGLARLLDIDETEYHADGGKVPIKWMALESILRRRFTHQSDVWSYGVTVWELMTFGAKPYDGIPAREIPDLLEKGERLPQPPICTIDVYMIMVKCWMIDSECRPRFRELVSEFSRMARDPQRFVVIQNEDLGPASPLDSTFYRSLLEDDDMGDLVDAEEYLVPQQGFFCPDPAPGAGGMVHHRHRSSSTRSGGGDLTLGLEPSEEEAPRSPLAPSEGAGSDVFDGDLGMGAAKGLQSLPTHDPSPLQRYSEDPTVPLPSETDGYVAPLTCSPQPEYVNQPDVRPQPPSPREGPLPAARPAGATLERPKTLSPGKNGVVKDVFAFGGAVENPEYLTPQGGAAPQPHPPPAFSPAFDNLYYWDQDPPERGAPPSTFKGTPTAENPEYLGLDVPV

[22] = tested on: Mus musculus; test: […] activity in ovalbumin-immunized po dosed C57Bl6 mouse assessed as reduction in skin swelling administered 2 h prior to OVA immunization and measured after 5 hrs by caliper method; format: functional, organism-based; settings: dose mg/kg 6-60, time 2.0 hrs; method in brief: as §3
[23] = tested on: Mus musculus; test: […] activity in ovalbumin-immunized C57Bl6 mouse assessed as reduction in skin swelling at 60 mg/kg, po administered 2 h prior to OVA immunization and measured after 5 hrs by caliper method relative to control; format: functional; design: scale not given: the % may be the effect or the level left; method in brief: as §3
[24] = target: T1, Tyrosine-protein kinase BTK; test: Inhibition of BTK in vitamin D3 differentiated human THP1 cells assessed as inhibition of FCgammaR-induced IL8 production measured after 24 hrs by immunoblot analysis

T1 sequence (Q06187 whole entry): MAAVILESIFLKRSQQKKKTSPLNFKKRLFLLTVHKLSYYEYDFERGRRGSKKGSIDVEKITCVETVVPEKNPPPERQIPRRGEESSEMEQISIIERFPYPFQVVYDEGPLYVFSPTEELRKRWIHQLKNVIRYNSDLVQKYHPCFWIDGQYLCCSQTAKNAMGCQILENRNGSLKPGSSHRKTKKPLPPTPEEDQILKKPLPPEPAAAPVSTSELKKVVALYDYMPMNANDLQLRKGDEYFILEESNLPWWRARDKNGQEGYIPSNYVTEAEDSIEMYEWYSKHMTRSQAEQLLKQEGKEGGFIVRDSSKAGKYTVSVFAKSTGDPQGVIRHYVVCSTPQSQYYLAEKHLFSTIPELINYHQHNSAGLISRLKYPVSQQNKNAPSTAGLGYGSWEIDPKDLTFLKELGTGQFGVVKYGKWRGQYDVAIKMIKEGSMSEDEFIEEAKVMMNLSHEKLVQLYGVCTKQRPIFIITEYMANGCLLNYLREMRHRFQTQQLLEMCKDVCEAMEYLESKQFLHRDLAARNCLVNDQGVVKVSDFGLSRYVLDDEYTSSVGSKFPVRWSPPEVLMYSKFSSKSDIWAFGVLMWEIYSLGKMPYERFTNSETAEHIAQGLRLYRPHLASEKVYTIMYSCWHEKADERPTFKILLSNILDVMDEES

| SMILES | Intrinsic clearance (CLint) [1] | IC50 [2] | IC50 [3] | clearance [4] | Intrinsic clearance (CLint) [6] | Activity [5] | other results |
| --- | --- | --- | --- | --- | --- | --- | --- |
| CCC(=O)N(C)Cc1c[nH]c2ncnc(-c3cccc(NC(=O)c4ccc(C(C)(C)C)cc4)c3C)c12 |  | 3900 nM |  |  |  |  |  |
| C=CC(=O)N1CCCC(c2c[nH]c3ncnc(-c4cc(F)cc(NC(=O)c5ccc(C6CC6)cc5)c4C)c23)C1 (stereo not given) | > 700 µL/min/mg | 390 nM | 8000 nM |  | 603 µL/min/mg |  |  |
| C=CC(=O)N1CCC[C@@H](n2nc(-c3ccc(Oc4ccccc4)cc3)c3c(N)ncnc32)C1 [IBRUTINIB] |  |  |  |  |  | 93% | Activity [8]: 84%; concentration at 2 h [9]: 187 nM |
| C=CC(=O)N(C)Cc1c[nH]c2ncnc(-c3cccc(NC(=O)c4ccc(C5CC5)cc4)c3C)c12 | 578 µL/min/mg | 190 nM | 7470 nM |  | 252 µL/min/mg |  |  |
| C=CC(=O)N1CC=C(c2c[nH]c3ncnc(-c4cc(F)cc(NC(=O)c5ccc(C6CC6)cc5)c4C)c23)CC1 | 408 µL/min/mg |  |  | > 300 mL/min/kg | 660 µL/min/mg | 96% |  |
| C=CC(=O)N(C)Cc1c[nH]c2ncnc(-c3cccc(NC(=O)c4ccc(C(C)(C)C)cc4)c3C)c12 | 693 µL/min/mg |  | 934 nM |  | > 700 µL/min/mg |  | concentration at 2 h [10]: 14 nM; IC50 [11]: > 10000 nM; concentration at 2 h [12]: 4 nM; IC50 [13]: > 10000 nM; CL/F [14]: > 300 mL/min/kg; bioavailability [15]: 2%; CLH [16]: 554 µL/min/mg; inhibition [17]: Active; Activity [7]: inactive; IC50 [18]: > 8000 nM; concentration at 2 h [19]: 118 nM; inhibition [20]: inactive; inhibition [21]: inactive; Activity [22]: Dose-dependent effect; Activity [23]: 65%; IC50 [24]: 80 nM |
| C=CC(=O)N(C)Cc1c[nH]c2ncnc(-c3cc(F)cc(NC(=O)c4ccc(C5CC5)cc4)c3C)c12 | > 700 µL/min/mg | 26 nM | 1260 nM |  | 308 µL/min/mg |  |  |

Further lines, with some results ahead:

| Intrinsic clearance (CLint) [1] | IC50 [2] | IC50 [3] | clearance [4] | Intrinsic clearance (CLint) [6] | SMILES | Activity [5] | other results |
| --- | --- | --- | --- | --- | --- | --- | --- |
| 127 µL/min/mg | 6 nM | 66 nM | > 300 mL/min/kg | 459 µL/min/mg | C/C=C/C(=O)N1CC=C(c2c[nH]c3ncnc(-c4cc(F)cc(NC(=O)c5ccc(C6CC6)cc5)c4C)c23)CC1 | 70% |  |
| 628 µL/min/mg | 0.6 nM | 26 nM | 176 mL/min/kg | > 700 µL/min/mg | Cc1c(NC(=O)c2ccc(C3CC3)cc2)cc(F)cc1-c1ncnc2[nH]cc(C3=CCN(C(=O)/C=C/CN4CCCC4)CC3)c12 |  | Activity [7]: inactive |
| 578 µL/min/mg | 1 nM | 19 nM |  | 126 µL/min/mg | C=CC(=O)N1CCC(c2c[nH]c3ncnc(-c4cc(F)cc(NC(=O)c5ccc(C6CC6)cc5)c4C)c23)CC1 |  |  |
| 171 µL/min/mg | 5 nM | 225 nM |  | 111 µL/min/mg | C=CC(=O)N1CCC(c2c[nH]c3ncnc(-c4cc(F)cc(NC(=O)c5ccc(C6CC6)cc5)c4C)c23)C1 (stereo not given) |  |  |
| 41 µL/min/mg | 1.4 nM | 303 nM | 183 mL/min/kg | 3 µL/min/mg | C=CC(=O)N1CC(O)(c2c[nH]c3ncnc(-c4cc(F)cc(NC(=O)c5ccc(C6CC6)cc5)c4C)c23)C1 |  |  |
| 98 µL/min/mg | 1.2 nM | 16 nM | 300 mL/min/kg | 39 µL/min/mg | C=CC(=O)N(C)C(=O)Cc1c[nH]c2ncnc(-c3cc(F)cc(NC(=O)c4ccc(C5CC5)cc4)c3C)c12 | 44% |  |
